Source: PubChem
PKA-R1A activ: activators of PKA-R1A complex | 340,000 tested, 0.083% active | P00514+P68181 | activation, % at 11.4 µM | PKA-R1A dissociation, Cy5-IP20 fluorescence polarization; scaled: DMSO 0%, 113 µM cGMP 100%;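 active = percent activation above the mean of all tested compounds plus 3 SD, cut at about 19% in these data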;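 note: higher means more PKAc released from R1A so a rise in polarization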
Cardio protect: myocardial damage modulation in H9c2 cells. protection from H2O2 cell death, % at 20 µM. AID 588492. 360,000 tested, 0.63% active. H9c2 cardiomyocytes, H2O2 injury protection, ATPLite, 2 h;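 active = compounds giving at least 50% protection of heart cells from peroxide-induced death in the single-dose screen, raw or plate-pattern-corrected value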;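 note: 0% = DMSO wells with peroxide and 100% = DMSO wells without peroxide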
Tb MetRS inh: Trypanosoma brucei MetRS inhibition; purified T. brucei MetRS, ATP depletion, Kinase-Glo luminescence; inhibition, % at 11.9 µM; 360,000 tested, 0.4% active; AID 624268;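 active = inhibition above a per-plate cutoff of the control wells' mean inhibition plus 3 SD, cut at about 5.5% in these data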;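 note: 0% = DMSO wells median and 100% = median of wells with control inhibitor compound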
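Dosing: 11.9 µM compound single dose, 0.9% DMSO; Assay system: purified T. brucei MetRS enzyme; Measured by: Kinase-Glo luciferase luminescence reporting remaining unconsumed ATP; Schedule: 15 min plus 2 h at 25 °C.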
PKA-R2B act: activates the human PKA-R2B holoenzyme complex; PKA-R2B holoenzyme dissociation, Cy5-IP20 fluorescence polarization; R2B truncated from residue 108, S112A mutant; 0% DMSO only, 100% 113 µM cGMP; AID 504700; activation, % at 11.4 µM; 340,000 tested, 0.079% active; P22694+P31323;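 active = activation above a cutoff set at the mean over all compounds plus 3 SD, cut at about 18% in these data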;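 note: higher means more holoenzyme dissociation and a rise in polarization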
Rin1 Abl inh: blocks binding of human Rin1 to Abl; P00519+Q13671; TR-FRET Rin1/Abl binding, biochemical; inhibition, % at 7.35 µM; 360,000 tested, 0.4% active; in the data active = inhibition above about 5%, passing the limit was not always enough
Target sequence (P00519 whole entry, looked up): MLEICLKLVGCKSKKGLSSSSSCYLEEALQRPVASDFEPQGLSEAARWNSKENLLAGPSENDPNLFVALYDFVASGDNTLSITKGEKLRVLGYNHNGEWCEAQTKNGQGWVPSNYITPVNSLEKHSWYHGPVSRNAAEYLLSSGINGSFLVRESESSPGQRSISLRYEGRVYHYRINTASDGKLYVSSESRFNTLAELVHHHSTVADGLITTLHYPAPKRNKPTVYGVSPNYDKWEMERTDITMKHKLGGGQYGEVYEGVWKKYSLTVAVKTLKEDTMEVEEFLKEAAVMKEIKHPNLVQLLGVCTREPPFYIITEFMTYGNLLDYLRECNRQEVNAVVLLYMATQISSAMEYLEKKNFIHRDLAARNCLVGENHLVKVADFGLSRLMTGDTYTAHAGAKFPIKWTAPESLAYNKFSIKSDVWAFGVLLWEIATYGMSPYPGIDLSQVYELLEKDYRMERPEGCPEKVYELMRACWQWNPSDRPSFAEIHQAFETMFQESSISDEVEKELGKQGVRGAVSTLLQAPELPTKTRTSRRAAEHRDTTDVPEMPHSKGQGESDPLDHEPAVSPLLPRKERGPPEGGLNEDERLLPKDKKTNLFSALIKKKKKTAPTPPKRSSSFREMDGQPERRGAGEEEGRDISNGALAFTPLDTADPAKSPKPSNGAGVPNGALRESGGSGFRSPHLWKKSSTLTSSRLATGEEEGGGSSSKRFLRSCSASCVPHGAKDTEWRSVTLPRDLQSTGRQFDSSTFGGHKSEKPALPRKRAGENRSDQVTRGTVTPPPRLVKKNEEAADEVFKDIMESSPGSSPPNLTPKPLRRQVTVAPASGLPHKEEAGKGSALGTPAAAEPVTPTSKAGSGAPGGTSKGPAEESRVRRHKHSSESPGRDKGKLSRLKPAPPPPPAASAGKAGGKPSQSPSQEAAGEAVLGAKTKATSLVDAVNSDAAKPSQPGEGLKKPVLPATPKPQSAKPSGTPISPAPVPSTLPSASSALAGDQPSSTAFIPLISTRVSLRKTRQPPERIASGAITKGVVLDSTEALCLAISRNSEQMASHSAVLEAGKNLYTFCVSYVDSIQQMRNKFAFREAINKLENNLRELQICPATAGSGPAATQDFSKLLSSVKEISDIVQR
Target sequence (Q13671 whole entry, looked up): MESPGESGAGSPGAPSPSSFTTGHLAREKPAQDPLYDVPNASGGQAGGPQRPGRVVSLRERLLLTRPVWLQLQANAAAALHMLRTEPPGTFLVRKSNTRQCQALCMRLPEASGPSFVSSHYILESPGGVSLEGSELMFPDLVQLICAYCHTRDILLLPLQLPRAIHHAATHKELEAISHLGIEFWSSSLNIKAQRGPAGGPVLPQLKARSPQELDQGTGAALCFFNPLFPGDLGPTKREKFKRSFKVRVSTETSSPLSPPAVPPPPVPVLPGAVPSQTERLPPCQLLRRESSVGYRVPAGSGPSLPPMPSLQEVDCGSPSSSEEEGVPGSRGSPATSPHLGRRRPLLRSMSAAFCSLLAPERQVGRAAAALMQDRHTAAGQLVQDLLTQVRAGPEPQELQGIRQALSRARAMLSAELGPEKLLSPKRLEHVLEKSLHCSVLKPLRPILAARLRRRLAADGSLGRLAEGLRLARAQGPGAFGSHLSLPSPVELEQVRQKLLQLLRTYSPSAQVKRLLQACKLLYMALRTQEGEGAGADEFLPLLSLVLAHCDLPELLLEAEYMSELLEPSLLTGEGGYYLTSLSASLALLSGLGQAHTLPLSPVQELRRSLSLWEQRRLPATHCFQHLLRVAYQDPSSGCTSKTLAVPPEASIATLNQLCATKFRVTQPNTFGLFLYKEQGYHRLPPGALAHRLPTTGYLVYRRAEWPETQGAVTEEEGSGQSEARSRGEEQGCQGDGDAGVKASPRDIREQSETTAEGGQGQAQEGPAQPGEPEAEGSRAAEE
Rin1-Abl confirm: Rin1-Abl interaction inhibition confirmation. inhibition, % at 7.35 µM. AID 602124. 1,300 tested, 49% active. TR-FRET Rin1-Abl binding, purified proteins. shares compounds with Rin1 Abl inh
GFP quencher: quenches GFP fluorescence, counter-screen for Rin1-Abl inhibitors | 1,300 tested, 8.5% active | inhibitors/quenchers counterscreen | shares compounds with Rin1 Abl inh | inhibition, % at 6.75 µM;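 note: ABL1-eGFP fusion protein alone without its partner RIN1-SBP; 0% = protein with vehicle and 100% = wells lacking protein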
GFP quench DR: quenches GFP in dose response, Rin1-Abl counter-screen; shares compounds with Rin1 Abl inh; GFP fluorescence interference/quenching counterscreen; IC50, µM; 230 tested, under 10 active; call rule not given here;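 note: ABL1-eGFP fusion protein alone without its RIN1 binding partner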
The depositor's hits bear a star. Compounds with a hit are over-represented: about 1.5% of the library has one in this group of screens. Cut-off read from the data, not from the text of the source, unless noted: active = inhibition above about 6.5%; inactive = the rest.

Results for O=C(C1CCC(C(=O)N2CCCCC2)CC1)N1CCCCC1 (stereo unspecified) ?
PKA-R1A activ: -14; Cardio protect: 9; Tb MetRS inh: -2; PKA-R2B act: 2; Rin1 Abl inh: 6.2*; Rin1-Abl confirm: -1; GFP quencher: -1

Results for COc1ccc(C2=NOC(C)(c3nnc(-c4ccncc4)o3)C2)cc1 (stereo unspecified) ?
PKA-R1A activ: -3; Cardio protect: -2; Tb MetRS inh: 0; PKA-R2B act: -8; Rin1 Abl inh: 12*; Rin1-Abl confirm: 3; GFP quencher: 1

Results for C[C@@H]1CN([C@@H](C)CO)C(=O)c2cc(NS(C)(=O)=O)ccc2O[C@@H]1CN(C)Cc1ccc(C(F)(F)F)cc1 ?
PKA-R1A activ: -1; Cardio protect: 5; Tb MetRS inh: 0; PKA-R2B act: -10; Rin1 Abl inh: 1

How did CCOc1ccccc1OCCn1ncc2ccc(OC)c(OC)c2c1=O do in these assays?
PKA-R1A activ: -8; Cardio protect: 2; Tb MetRS inh: 0; PKA-R2B act: -11; Rin1 Abl inh: -3

How did N#C/C(=C\c1cc(O)c(O)c(O)c1)C(N)=O do in these assays?
PKA-R1A activ: -5; Cardio protect: 4; Tb MetRS inh: -1; PKA-R2B act: 2; Rin1 Abl inh: 49*; Rin1-Abl confirm: 49*; GFP quencher: 20*

Results for CCc1ccc(CN2CCC(Oc3ccc(C(=O)N4CCCCC4)cc3)CC2)cc1 ?
PKA-R1A activ: -2; Cardio protect: -10; Tb MetRS inh: 0; PKA-R2B act: -8; Rin1 Abl inh: 10*; Rin1-Abl confirm: 3; GFP quencher: -2

How did CCn1c2ccccc2c2cc(CN3CCN(S(C)(=O)=O)CC3)ccc21 do in these assays?
PKA-R1A activ: -2; Cardio protect: 2; Tb MetRS inh: -1; PKA-R2B act: 9; Rin1 Abl inh: 6.1*; Rin1-Abl confirm: -2; GFP quencher: -2

What do the screens show for `CCCc1nc2nc(C)c(NS(=O)(=O)c3ccc(CC(C)C)cc3)c(=O)n2[nH]1`?
PKA-R1A activ: 0; Cardio protect: 6; Tb MetRS inh: -1; PKA-R2B act: 5; Rin1 Abl inh: 2

How did CCN1C(=O)[C@@H]2[C@@H](c3ccc(-c4ccc(F)cc4)c(OC)c3)N3CCC[C@@]3(C(=O)OC)[C@@H]2C1=O do in these assays?
PKA-R1A activ: -15; Cardio protect: 4; Tb MetRS inh: 0; PKA-R2B act: -1; Rin1 Abl inh: 0

What do the screens show for `Cc1ccccc1OCC(=O)NCCNC(=O)c1ccccn1`?
PKA-R1A activ: 1; Cardio protect: 2; Tb MetRS inh: 0; PKA-R2B act: -2; Rin1 Abl inh: 15*; Rin1-Abl confirm: -1; GFP quencher: 1

Results for O=C(NCc1ccncc1)Nc1ccccc1 ?
PKA-R1A activ: 1; Cardio protect: -3; Tb MetRS inh: 0; PKA-R2B act: 3; Rin1 Abl inh: 54*; Rin1-Abl confirm: -1; GFP quencher: -1

Results for COc1cc(C(=O)Nc2ccc3nc(N4CCOCC4)sc3c2)cc(OC)c1OC ?
PKA-R1A activ: -1; Cardio protect: 16; Tb MetRS inh: 0; PKA-R2B act: 3; Rin1 Abl inh: -1

What do the screens show for `NC(=O)[C@@H]1CCCN1C(=O)c1cc(COc2ccc3c(c2)CCCC3)on1`?
PKA-R1A activ: -10; Cardio protect: 0; Tb MetRS inh: 0; PKA-R2B act: 4; Rin1 Abl inh: 6.1*; Rin1-Abl confirm: 0; GFP quencher: 1

How did CCN(CC(=O)Nc1cc(Cl)ccc1C)C(=O)c1nc2nc(C)cc(C)n2n1 do in these assays?
PKA-R1A activ: -11; Cardio protect: 5; Tb MetRS inh: 0; PKA-R2B act: -5; Rin1 Abl inh: 1

What do the screens show for `CCN(CC(=O)NCc1cccs1)C(=O)c1cccc(Cl)c1`?
PKA-R1A activ: -11; Cardio protect: 3; Tb MetRS inh: 0; PKA-R2B act: -11; Rin1 Abl inh: 3

How did Cc1sc2nc[nH]c(=O)c2c1-c1ccc(F)cc1 do in these assays?
PKA-R1A activ: -6; Cardio protect: 9; Tb MetRS inh: -2; PKA-R2B act: 6; Rin1 Abl inh: 2

What do the screens show for `Cn1c(N)c(C(=O)CSc2nnc(C3CC3)n2N)c(=O)n(C)c1=O`?
PKA-R1A activ: 0; Cardio protect: 7; Tb MetRS inh: 0; PKA-R2B act: 16; Rin1 Abl inh: 1

How did COc1ccc(CCNC(=O)c2c(N)no[n+]2[O-])cc1OC do in these assays?
PKA-R1A activ: -7; Cardio protect: 2; Tb MetRS inh: -1; PKA-R2B act: 4; Rin1 Abl inh: 6.6*; Rin1-Abl confirm: 1; GFP quencher: 0

How did COc1ccc2cnn(CCOc3ccccc3)c(=O)c2c1OC do in these assays?
PKA-R1A activ: 2; Cardio protect: 0; Tb MetRS inh: -1; PKA-R2B act: -8; Rin1 Abl inh: 14*; Rin1-Abl confirm: -1; GFP quencher: 1

What do the screens show for `CCN1CCN(Cc2oc(CO)cc(=O)c2O)CC1`?
PKA-R1A activ: -4; Cardio protect: 0; Tb MetRS inh: 0; PKA-R2B act: -3; Rin1 Abl inh: 5.0*; Rin1-Abl confirm: 1; GFP quencher: -1

How did CCOC(=O)N1CCC(NC(=O)c2cc(COc3c(C)cccc3C)on2)CC1 do in these assays?
PKA-R1A activ: 10; Cardio protect: 0; Tb MetRS inh: 0; PKA-R2B act: -2; Rin1 Abl inh: -1

Results for O=C(CN1C(=O)NC2(CCCC2)C1=O)N1CCN(S(=O)(=O)c2ccccc2[N+](=O)[O-])CC1 ?
PKA-R1A activ: -16; Cardio protect: 5; Tb MetRS inh: 0; PKA-R2B act: -1; Rin1 Abl inh: -1

How did CC(C)c1nc2oc3c(=O)[nH]cnc3c2c2c1CCC2 do in these assays?
PKA-R1A activ: -12; Cardio protect: 1; Tb MetRS inh: -1; PKA-R2B act: -11; Rin1 Abl inh: 7.8*; Rin1-Abl confirm: 13*; GFP quencher: -1
